HIV Env fusion: blocks HIV Env-driven cell-cell fusion; HeLa-JRFL Env/CEM21 cell fusion, luciferase; inhibition, % at 12.3 µM; 360,000 compounds, 1.1% hits;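 active means mean replicate inhibition score of at least 50 and every replicate individually at or above 50; inconclusive means only one of the two criteria met; inactive means mean below 50 and not all replicates reaching 50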;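 further: 0% = plate neutral controls and 100% = maraviroc near 300 nM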
Cneo AK release: Cryptococcus neoformans lysis via adenylate kinase release | C. neoformans lysis, adenylate kinase release luminescence, 4 h; normalised: neutral wells 0, clomiphene wells 100 | lysis activity, % at 15 µM | 360,000 compounds, 0.2% hits;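 active means mean lysis activity across replicates of at least 80%, whatever share of replicates individually reach that level; inactive means mean lysis activity below 80%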
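read-out = cell lysis signal | test system = log-phase Cryptococcus neoformans yeast cells | input = cells at 5 × 10^6 per mL | medium = fresh YPD growth medium | signal = luminescent adenylate kinase detection reagent | timing = 4 h at 37 °C static, read 1 h later | dosing = single dose | controls = Clomiphene as positive lysis control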
INS-1E GSIS act: GLuc luminescence reporter in INS-1E cells, primary screen for activators of glucose-dependent secretion of insulin; 370,000 compounds, 0.61% hits; activation, % at 16.6 µM; INS-1E GLuc reporter insulin secretion, 2-3 h;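 active means lowest replicate activation of at least 40%, so every replicate reaches that level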;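 further: 0% = median of neutral control wells and 100% = median of IBMX positive control wells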
dFosB activator: activators of mouse delta FosB homodimer; P13346; purified delta FosB, TAMRA-CDK5 oligo fluorescence polarization; percent of positive-control signal above neutral wells; activation, % at 25 µM; 340,000 compounds, 0.99% hits; AID 493131;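 active means mean activation above about 17%, with every replicate also reaching it, limit read from the data, passing the limit was not always enough; inconclusive means only one of the two conditions met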
Target sequence (P13346 whole entry, looked up): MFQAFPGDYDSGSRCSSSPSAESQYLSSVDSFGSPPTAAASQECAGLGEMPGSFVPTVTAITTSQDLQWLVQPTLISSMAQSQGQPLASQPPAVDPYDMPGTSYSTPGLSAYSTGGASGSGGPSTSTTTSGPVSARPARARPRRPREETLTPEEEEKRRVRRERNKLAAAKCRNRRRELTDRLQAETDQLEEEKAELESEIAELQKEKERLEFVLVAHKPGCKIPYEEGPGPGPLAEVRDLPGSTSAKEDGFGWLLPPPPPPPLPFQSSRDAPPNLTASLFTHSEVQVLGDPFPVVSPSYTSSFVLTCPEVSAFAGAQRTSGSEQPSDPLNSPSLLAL
miR122 inh: miR-122 inhibition in Huh7 cells. Huh7 miR-122 Renilla luciferase sensor, 48 h; neutral wells = 0, positive control = 100. activation (reporter increase), % at 12.5 µM. 340,000 compounds, 0.3% hits. AID 602342;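 active means mean replicate activation score at least 90 and every replicate individually at or above 90; inconclusive means only one of the two criteria met; inactive means neither criterion met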;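 further: higher luciferase means less miR-122 activity so hits act as miR-122 inhibitors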
Rtt109 HAT inh: inhibitors of Candida albicans Rtt109/Vps75 histone acetyltransferase; purified Rtt109/Vps75, ThioGlo CoA-SH fluorescence, 4 h; Q5AAJ8; 330,000 compounds, 0.16% hits; inhibition, % at 34.9 µM;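 active means inhibition of at least 50% in every replicate; inconclusive means best replicate reaches 50% inhibition but some replicates fall short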
Target sequence (Q5AAJ8 whole entry, looked up): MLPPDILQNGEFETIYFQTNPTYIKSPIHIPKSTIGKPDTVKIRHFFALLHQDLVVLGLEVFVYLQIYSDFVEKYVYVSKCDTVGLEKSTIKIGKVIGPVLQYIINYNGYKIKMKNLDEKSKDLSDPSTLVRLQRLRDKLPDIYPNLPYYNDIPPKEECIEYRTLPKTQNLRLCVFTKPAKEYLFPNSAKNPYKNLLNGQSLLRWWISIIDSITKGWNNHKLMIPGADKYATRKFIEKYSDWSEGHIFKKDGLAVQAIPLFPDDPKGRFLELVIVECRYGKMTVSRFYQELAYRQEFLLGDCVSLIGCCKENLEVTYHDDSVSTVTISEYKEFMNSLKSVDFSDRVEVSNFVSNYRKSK
* hit, by the source's call; i = inactive; ? = inconclusive; / = no result given; [ ] = another dose, or the depositor's remark. Hits are enriched below; roughly 2.4% of the tested compounds scored in any of these assays.

SMILES | HIV Env fusion | Cneo AK release | INS-1E GSIS act | dFosB activator | miR122 inh | Rtt109 HAT inh
O=C(NCCc1ccccc1)c1ccc2c(c1)OCCO2 | 92* | -15 | / | 7 | -2 | -10
C[C@@H]1CN([C@@H](C)CO)C(=O)Cc2cc(NC(=O)Nc3ccc4c(c3)OCO4)ccc2O[C@H]1CN(C)C(=O)Nc1ccc2c(c1)OCO2 | / | / | -1 | / | / | /
CC(SCc1ccccc1)C(=O)N/N=C/c1cc2c(cc1Br)OCO2 (stereo not given) | 88* | 2 | / | -1 | -6 | 8
CO[C@H]1CN(C)C(=O)c2cc(NC(=O)NC(C)C)ccc2OC[C@H](C)N(S(C)(=O)=O)C[C@H]1C | / | / | -6 | / | / | /
C[C@H](NC(=O)C[C@H]1CC[C@@H]2[C@H](COC[C@H](O)CN2C)O1)c1ccccc1 | 2[16.7 µM] | 3 | 4 | / | 5[16.7 µM] | /
CN(C[C@H](Cc1ccccc1)N(C[C@@H](CC1CCCCC1)N(CCc1ccccc1)N=O)N=O)N=O | 56* | -1 | -19 | 0 | 5 | -2
Cc1ccc(S(=O)(=O)Nc2c3ccccc3nc(=O)n2-c2ccccc2)cc1 | / | 0 | 59* | -1 | 8 | 0
C[C@H]1CN([C@@H](C)CO)C(=O)c2cccc(NC(=O)C3CCOCC3)c2O[C@@H]1CN(C)CC1CC1 | -22[16.7 µM] | -55 | 13 | / | 13[16.7 µM] | /
CC(=O)C1=C(C)NC2=C(C(=O)c3ccccc32)C1c1ccccc1 (stereo not given) | 64* | / | 57 | -7 | / | 9
COc1ccc2c3c([nH]c2c1)[C@@H](CO)N(C(=O)c1cccc(F)c1)CC31CN(C(=O)c2cccc(F)c2)C1 | / | / | -7 | / | / | /
COc1ccc(S(=O)(=O)N(C)C[C@H]2Oc3ccc(NS(=O)(=O)c4cccs4)cc3CC(=O)N([C@@H](C)CO)C[C@@H]2C)cc1 | -8[16.7 µM] | 1 | -6 | / | 3[16.7 µM] | /
Cc1nnc(SCC(=O)Nc2nsc(-c3ccccc3)n2)s1 | 57* | 4 | 1 | -3 | -8 | -7
COc1ccc(NC(=O)N2C[C@@H]3N[C@H](C2)[C@@H]3c2ccc(-c3ccc(OC)cc3)cc2)cc1 | / | / | 34 | / | / | /
COc1cccc(S(=O)(=O)N2CC3(CN[C@@H](CO)c4[nH]c5cc(OC)ccc5c43)C2)c1 | -17[16.7 µM] | / | 25 | / | / | /
CCOC(=O)[C@@H]1[C@@H]2C=C[C@]3(O2)[C@H](C(=O)NCc2ccccc2)N(CCCCCCO)C(=O)[C@@H]13 | 13[16.7 µM] | 51 | / | / | / | /
O=S1(=O)CCO[C@H]2Cc3ccccc3[C@H]2N1Cc1cccc(F)c1 | 2 | -1 | -39 | -2 | -1 | -7
C[C@H]1CN([C@@H](C)CO)C(=O)c2cccc(N(C)C)c2O[C@@H]1CN(C)C(=O)Nc1cccc2ccccc12 | 20[16.7 µM] | 84* | -8 | / | -1[16.7 µM] | /
Cc1ccc(NC(=O)Cc2cn(C)c3ccccc23)cc1F | 1 | -4 | -19 | 1 | 321* | /
CC(C)C(=O)Nc1ccc2c(c1)C(=O)N(C)[C@H]1CC[C@@H](CC(=O)N[C@H](C)c3ccccc3)O[C@@H]1CO2 | 17[16.7 µM] | -3 | 3 | / | -27[16.7 µM] | /
O=C(C[C@H]1C[C@@H]2c3cc(NC(=O)NC4CCCCC4)ccc3O[C@@H]2[C@@H](CO)O1)NCCc1ccccc1 | 9[16.7 µM] | 0 | 9 | / | 20[16.7 µM] | /
CCCCCCCCCCOC(=O)Cn1c(COc2ccccc2C)[n+](C)c2ccccc21 | / | 72 | 139* | 37* | / | -4
C[C@@H]1CCCCO[C@@H](CN(C)Cc2ccncc2)[C@H](C)CN([C@@H](C)CO)C(=O)c2cc(NC(=O)CCC(F)(F)F)ccc2O1 | 6[16.7 µM] | -1 | 4 | / | 2[16.7 µM] | /
CCCCS(=O)(=O)/C=C\C1C2C=CC(C2)C1S(=O)(=O)CCCC (stereo not given) | / | 2 | / | -3 | 3 | 3
Cc1ccccc1-c1ccc2c(c1)O[C@H](CN(C)C(=O)c1ccccn1)[C@H](C)CN([C@@H](C)CO)S2(=O)=O | 27[16.7 µM] | 0 | -9 | / | 12[16.7 µM] | /
CCOc1ccccc1CNS(=O)(=O)c1cnc[nH]1 | 4 | 7 | 44* | 1 | -3 | 28
SMILES | HIV Env fusion | Cneo AK release | INS-1E GSIS act | dFosB activator | miR122 inh | Rtt109 HAT inh
CCCCNC(=O)C1CCC(CNc2nc(=S)[nH]c3ccccc23)CC1 (stereo not given) | 0 | 1 | -13 | -3 | 1 | -3
COC(=O)COc1cc(OCC(=O)OC)c2c(-c3ccccc3)cc(=O)oc2c1 | -12 | -2 | 64* | -12 | / | 3
CCSc1nc2c(c(=O)n(C)c(=O)n2C)n1Cc1ccc(Cl)cc1 | / | -1 | / | -9 | -4 | -2
CC(=Nc1ccccc1)C1=C(O)C(Cc2ccc(O)cc2)NC1=O (stereo not given) | i | / | -2 | -6 | / | -2
CCCNC(=O)Nc1ccc2c(c1)C(=O)N(C)C[C@@H](OC)[C@H](C)CN(Cc1ccc(-c3ccccn3)cc1)[C@H](C)CO2 | 3[16.7 µM] | -3 | -24 | / | / | /
COC(=O)[C@@]1(Cc2ccccc2)[C@H]2C(=O)N(Cc3ccccc3)C(=O)[C@H]2[C@H]2CN=C(SCc3ccc(C#N)cc3)N21 | 69* | 2 | -19 | -3 | -5 | -1
C[C@H](CO)N1C[C@H](C)[C@@H](CN(C)Cc2ccncc2)OCCCC[C@H](C)Oc2ccc(NC(=O)NC3CCCCC3)cc2C1=O | -7[16.7 µM] | 111* | -1 | / | -4[16.7 µM] | /
CCCCCCCCCn1c2c(c(=N)c3c1CCC3)CCC2 | / | -1 | / | -1 | -47 | 68*
Cc1ccc(S(=O)(=O)Nc2ccc3ccccc3c2)cc1 | -15 | 0 | -7 | -24 | 118* | 5
CC(C)c1nc(SCC(=O)Nc2cccc(C(F)(F)F)c2)c2c(=O)n(C)c(=O)n(C)c2n1 | -144 | 3 | / | -11 | 9 | 0
COc1ccc(S(=O)(=O)N(C)C[C@@H]2Oc3ccc(NC(=O)Cn4cnnn4)cc3CC(=O)N([C@H](C)CO)C[C@@H]2C)cc1 | 90*[16.7 µM] | 0 | -1 | / | -2[16.7 µM] | /
Cc1ccc(-n2nc3ccc(NC(=O)C(C)C)cc3n2)cc1 | -76 | 1 | 0 | -12 | 6 | 5
Cc1c(CC(=O)O)c(=O)oc2c(C)c(OCc3ccccc3)ccc12 | -8 | 0 | 1 | -5 | 4 | -16
Cc1cc(Cl)ccc1Oc1nc(-c2ccccc2)ncc1S(C)(=O)=O | / | 5 | 150* | 7 | 1 | 3
CC(=O)N1CCN(C(=S)NCc2ccccc2)CC1 | 3 | / | 58* | -2 | / | -4
CC(C)C(NC(=O)C1CCC(C(C)(C)C)CC1)C(=O)NCCc1ccc(S(N)(=O)=O)cc1 (stereo not given) | -4 | 3 | -6 | 5 | -4 | 6
CCCn1c(=S)[nH]c2cc(Cl)ccc21 | -7 | 151* | 36 | -4 | -3 | 1
CN(C)CC(=O)Nc1ccc2c(c1)[C@H]1C[C@@H](CC(=O)NCc3cccnc3)O[C@H](CO)[C@H]1O2 | / | 19 | -2 | / | 4[16.7 µM] | /
